Experimental data as given in ChEMBL document CHEMBL1124128, “Angiotensin-converting enzyme inhibitors. Mercaptan, carboxyalkyl dipeptide, and phosphinic acid inhibitors incorporating 4-substituted prolines” (J Med Chem, 1988).
Values joined by “and” are separate entries in the source; they are usually repeats but may differ in a detail not shown here. Equal values may be shown once.

What was measured:
[1] = system: Rattus norvegicus; experiment: (§1) % Inhibition of angiotensin-I induced pressor response in normotensive rats after intravenous dosing of 5 umol/kg; assay type: functional
In short: (§2)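 Conscious, unrestrained male Sprague–Dawley rats (225–275 g) with indwelling aortic and vena caval catheters, allowed at least 2 weeks of recovery. Aortic pressure recorded directly. Baseline pressor responses to AI (310 ng/kg iv) and AII (100 ng/kg iv) were taken first. Compound was given iv in 0.1 mL water or 5% NaHCO3, and responses were followed for up to 70 min. Maximum % inhibition is the mean of four animals per dose.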

[2] = molecular target: T1, Angiotensin-converting enzyme (Rattus norvegicus) (UniProt P47820); experiment: In vitro inhibition of rat Angiotensin I converting enzyme
T1 sequence (whole entry): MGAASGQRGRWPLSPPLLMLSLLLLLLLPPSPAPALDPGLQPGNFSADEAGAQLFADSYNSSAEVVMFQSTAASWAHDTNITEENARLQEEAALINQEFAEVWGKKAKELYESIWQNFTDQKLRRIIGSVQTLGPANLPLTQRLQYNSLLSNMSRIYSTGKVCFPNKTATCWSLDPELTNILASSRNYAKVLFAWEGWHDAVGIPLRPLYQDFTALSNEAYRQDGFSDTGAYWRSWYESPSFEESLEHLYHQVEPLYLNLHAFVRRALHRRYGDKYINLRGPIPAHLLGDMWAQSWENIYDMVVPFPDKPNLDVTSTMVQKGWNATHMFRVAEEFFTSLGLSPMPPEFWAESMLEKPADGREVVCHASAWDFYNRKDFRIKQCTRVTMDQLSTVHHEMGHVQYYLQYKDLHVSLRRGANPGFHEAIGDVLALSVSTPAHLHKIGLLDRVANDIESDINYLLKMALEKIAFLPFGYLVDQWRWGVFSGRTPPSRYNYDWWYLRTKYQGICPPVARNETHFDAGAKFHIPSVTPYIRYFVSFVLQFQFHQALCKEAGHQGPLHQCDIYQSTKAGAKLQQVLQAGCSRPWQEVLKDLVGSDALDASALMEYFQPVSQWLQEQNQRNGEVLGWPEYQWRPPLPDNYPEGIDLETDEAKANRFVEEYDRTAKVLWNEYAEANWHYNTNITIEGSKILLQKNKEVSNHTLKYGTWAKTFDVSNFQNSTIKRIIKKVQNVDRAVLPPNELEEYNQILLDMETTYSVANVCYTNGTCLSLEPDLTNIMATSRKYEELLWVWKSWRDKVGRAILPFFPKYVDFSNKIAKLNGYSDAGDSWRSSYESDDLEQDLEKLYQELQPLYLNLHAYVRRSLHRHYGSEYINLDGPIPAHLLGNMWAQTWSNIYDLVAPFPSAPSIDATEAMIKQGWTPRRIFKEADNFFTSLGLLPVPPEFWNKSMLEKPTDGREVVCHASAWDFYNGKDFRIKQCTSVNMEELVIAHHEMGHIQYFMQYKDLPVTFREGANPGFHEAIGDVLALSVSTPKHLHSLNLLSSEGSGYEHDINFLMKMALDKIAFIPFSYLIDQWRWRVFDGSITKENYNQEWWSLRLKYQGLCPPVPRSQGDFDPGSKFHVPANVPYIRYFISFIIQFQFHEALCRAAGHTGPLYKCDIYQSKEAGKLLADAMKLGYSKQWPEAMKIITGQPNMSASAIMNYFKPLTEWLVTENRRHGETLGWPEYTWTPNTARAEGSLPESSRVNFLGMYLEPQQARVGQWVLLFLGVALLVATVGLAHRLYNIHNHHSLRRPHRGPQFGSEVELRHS

[3] = system: Rattus norvegicus; experiment: % Inhibition of angiotensin-I induced pressor response in normotensive rats after intravenous dosing of 0.5 umol/kg; assay type: functional; in short: as §2
[4] = system: Rattus norvegicus; experiment: % Inhibition of angiotensin-I induced pressor response in normotensive rats after intravenous dosing of 0.15 umol/kg; assay type: functional; in short: as §2
[5] = system: Rattus norvegicus; experiment: % Inhibition of angiotensin-I induced pressor response in normotensive rats after intravenous dosing of 1.5 umol/kg; assay type: functional; in short: as §2
[6] = system: Rattus norvegicus; experiment: (§3) % Inhibition of angiotensin-I induced pressor response in normotensive rats after intravenous dosing of 0.05 umol/kg; assay type: functional
In short: (§4)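 Male Sprague–Dawley rats (225–275 g) fitted with indwelling abdominal aorta and vena cava catheters, recovered at least 2 weeks, then tested conscious and unrestrained. Aortic pressure was recorded directly. Pressor responses to AI (310 ng/kg iv) and AII (100 ng/kg iv) were taken before dosing. Compound was given iv in water or 5% NaHCO3, and responses were followed up to 70 min. Maximum % inhibition is the mean of four animals per dose.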

[7] = system: Rattus norvegicus; experiment: % Inhibition of angiotensin-I induced pressor response in normotensive rats after peroral dosing of 50 umol/kg; assay type: functional; settings: po
In short: (§5)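 Conscious, unrestrained catheterized male Sprague–Dawley rats (225–275 g) had direct aortic pressure recording. Baseline pressor responses were taken to AI (310 ng/kg iv) and AII (100 ng/kg iv). Compound was given orally in water, 5% NaHCO3 or 1% agar suspension. AI and AII responses were then tracked up to 280 min. Maximum % inhibition is the mean response of four animals per dose.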

[8] = system: Rattus norvegicus; experiment: as §1; assay type: functional; in short: as §4; remark: listed apart in the source
[9] = system: Rattus norvegicus; experiment: % Inhibition of angiotensin-I induced pressor response in normotensive rats after peroral dosing of 5 umol/kg; assay type: functional; settings: po; in short: as §5
[10] = system: Rattus norvegicus; experiment: % Inhibition of angiotensin-I induced pressor response in normotensive rats after peroral dosing of 0.5 umol/kg; assay type: functional; settings: po; in short: as §5
[11] = system: Rattus norvegicus; experiment: % Inhibition of angiotensin-I induced pressor response in normotensive rats after peroral dosing of 1.5 umol/kg; assay type: functional; settings: po; in short: as §5
[12] = system: Rattus norvegicus; experiment: (§6) % Inhibition of angiotensin-I induced pressor response in normotensive rats after peroral dosing of 15 umol/kg; assay type: functional; settings: po; in short: as §5
[13] = system: Rattus norvegicus; experiment: as §6; assay type: functional; settings: po; remark: listed apart in the source
In short: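 Catheterized conscious male Sprague–Dawley rats (225–275 g). Baseline pressor responses to AI (310 ng/kg iv) and AII (100 ng/kg iv) were taken. Compound was given orally in 0.75 mL water, 5% NaHCO3 or 1% agar suspension, and AI/AII responses were followed for up to 280 min. Maximum % inhibition is the mean of four animals per dose.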

[14] = molecular target: T2, Angiotensin-converting enzyme (Oryctolagus cuniculus, UniProt P12822); experiment: Inhibitory activity against rabbit lung angiotensin-1 converting enzyme
T2 sequence (P12822 whole entry): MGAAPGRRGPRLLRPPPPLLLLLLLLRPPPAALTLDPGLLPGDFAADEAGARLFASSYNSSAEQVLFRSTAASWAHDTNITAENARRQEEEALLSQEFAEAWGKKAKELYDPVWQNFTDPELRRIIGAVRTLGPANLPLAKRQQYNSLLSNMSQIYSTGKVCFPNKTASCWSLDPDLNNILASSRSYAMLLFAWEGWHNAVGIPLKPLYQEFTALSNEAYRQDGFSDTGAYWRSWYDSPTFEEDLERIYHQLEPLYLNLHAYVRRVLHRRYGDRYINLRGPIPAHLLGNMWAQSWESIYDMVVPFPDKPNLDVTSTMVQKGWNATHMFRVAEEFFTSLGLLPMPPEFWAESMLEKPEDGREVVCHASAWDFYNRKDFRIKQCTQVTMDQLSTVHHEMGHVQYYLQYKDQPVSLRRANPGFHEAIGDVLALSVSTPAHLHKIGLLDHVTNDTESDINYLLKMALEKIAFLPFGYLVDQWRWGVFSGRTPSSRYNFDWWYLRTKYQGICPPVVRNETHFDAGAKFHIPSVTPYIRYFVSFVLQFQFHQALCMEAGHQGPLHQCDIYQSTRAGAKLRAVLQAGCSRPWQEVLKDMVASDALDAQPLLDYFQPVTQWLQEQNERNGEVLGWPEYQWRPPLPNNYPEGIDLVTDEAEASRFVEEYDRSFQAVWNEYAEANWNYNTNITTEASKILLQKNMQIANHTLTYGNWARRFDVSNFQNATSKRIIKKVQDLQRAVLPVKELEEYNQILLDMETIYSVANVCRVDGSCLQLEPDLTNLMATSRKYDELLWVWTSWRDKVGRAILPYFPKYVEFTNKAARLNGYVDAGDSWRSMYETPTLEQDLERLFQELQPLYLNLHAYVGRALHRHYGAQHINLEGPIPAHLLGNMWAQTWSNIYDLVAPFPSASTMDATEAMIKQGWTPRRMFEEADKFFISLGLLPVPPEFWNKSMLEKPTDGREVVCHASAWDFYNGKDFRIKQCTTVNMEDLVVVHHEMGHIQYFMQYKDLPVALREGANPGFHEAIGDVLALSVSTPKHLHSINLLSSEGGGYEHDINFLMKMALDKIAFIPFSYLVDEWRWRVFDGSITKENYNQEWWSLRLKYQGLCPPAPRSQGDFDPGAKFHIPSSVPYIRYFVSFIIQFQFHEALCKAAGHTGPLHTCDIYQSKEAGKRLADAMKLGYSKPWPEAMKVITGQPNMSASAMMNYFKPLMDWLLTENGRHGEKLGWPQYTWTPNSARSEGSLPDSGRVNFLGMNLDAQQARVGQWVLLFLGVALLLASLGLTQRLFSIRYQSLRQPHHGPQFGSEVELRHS

[15] = system: Rattus norvegicus; experiment: % Inhibition of angiotensin-I induced pressor response in normotensive rats after peroral dosing of 150 umol/kg; assay type: functional; settings: po; in short: as §5
[16] = system: Rattus norvegicus; experiment: % Inhibition of angiotensin-I induced pressor response in normotensive rats after peroral dosing of 0.15 umol/kg; assay type: functional; settings: po; in short: as §5
[17] = system: Rattus norvegicus; experiment: as §3; assay type: functional; in short: as §2; remark: listed apart in the source
[18] = system: Rattus norvegicus; experiment: % Inhibition of angiotensin-I induced pressor response in normotensive rats after intravenous dosing of 0.015 umol/kg; assay type: functional; in short: as §4
[19] = molecular target: T1, Angiotensin-converting enzyme (Rattus norvegicus); experiment: Evaluated for inhibition of Angiotensin I converting enzyme in rat; assay type: functional; settings: concentration not given here

Row | SMILES | inhibition in vivo at 5 µmol/kg [1] | T50 [2] | inhibition in vivo at 0.5 µmol/kg [3] | inhibition in vivo at 0.15 µmol/kg [4] | inhibition in vivo at 1.5 µmol/kg [5] | inhibition in vivo at 0.05 µmol/kg [6] | inhibition in vivo at 5 µmol/kg [9] | further results
1 | O=C(O)[C@@H]1C[C@@H](Sc2ccccc2)CN1C(=O)CP(=O)(O)CCCCc1ccccc1 | 78% | 17 nM | 48% | 19% | 69% | 20% | – | –
2 | C[C@H](CS)C(=O)N1CCC[C@H]1C(=O)O [CAPTOPRIL] | – | – | 87% | 66% | 91% | 18% | 79% | inhibition in vivo at 50 µmol/kg [7]: 93%; inhibition in vivo at 5 µmol/kg [8]: 93%; inhibition in vivo at 0.5 µmol/kg [10]: 42%; inhibition in vivo at 1.5 µmol/kg [11]: 61%; inhibition in vivo at 15 µmol/kg [12]: 78%
3 | O=C(O)[C@@H]1C[C@@H](C2CCCCC2)CN1C(=O)CP(=O)(O)CCCCc1ccccc1 [FOSINOPRILAT] | – | 11 nM and 4 nM | 87% | 68% | – | 21% | 28% | inhibition in vivo at 15 µmol/kg [13]: 71%; Ki [14]: 1.5 nM
4 | O=C(O)[C@@H]1CCCN1C(=O)CP(=O)(O)CCCCc1ccccc1 | 92% | 180 nM | 56% | – | 86% | – | – | inhibition in vivo at 50 µmol/kg [7]: 47%; inhibition in vivo at 150 µmol/kg [15]: 75%; Ki [14]: 15 nM; inhibition in vivo at 15 µmol/kg [12]: 13%
5 | CCOC(=O)[C@H](CCc1ccccc1)N[C@@H](C)C(=O)N1CC2(C[C@H]1C(=O)O)SCCS2 | – | – | – | – | – | – | – | inhibition in vivo at 0.15 µmol/kg [16]: 15%; inhibition in vivo at 0.5 µmol/kg [10]: 41%; inhibition in vivo at 1.5 µmol/kg [11]: 87%
6 | CO[C@@H]1C[C@@H](C(=O)O)N(C(=O)CP(=O)(O)CCCCc2ccccc2)C1 | – | 100 nM | 73% | – | – | – | – | inhibition in vivo at 0.05 µmol/kg [17]: 33%; inhibition in vivo at 0.015 µmol/kg [18]: 23%
7 | O=C(O)[C@@H]1C[C@H](C2CCCCC2)CN1C(=O)CP(=O)(O)CCCCc1ccccc1 | – | 7 nM | 84% | 73% | – | 26% | 13% | inhibition [19]: 72%
8 | O=C(O)[C@@H]1C[C@H](Sc2ccccc2)CN1C(=O)CP(=O)(O)CCCCc1ccccc1 | 88% | 20 nM | 34% | 27% | 65% | – | – | –
